Series [1] has as its system Human immunodeficiency virus 1. Briefly: Antiviral activity against HIV1 RF in CEM-SS cells assessed as inhibition of virus-induced cytopathic effect by XTT assay. Conditions: Human immunodeficiency virus 1, RF. The series is classed as functional, organism-based. The gist of the method: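 CEM-SS cells infected with HIV-1 RF; XTT cytoprotection read-out; EC50 is the concentration that inhibits 50% of viral cytopathic effect.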

A short description of series [2]: Cytotoxicity against human CEM-SS cells. The series is classed as cell-based. An outline of the steps: (§1)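 Mock-infected CEM-SS or MT-4 cells run alongside the antiviral cultures; CC50 is the concentration causing death of 50% of the cells.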
The target in series [3] is 3',5'-cyclic-AMP phosphodiesterase 4B (Homo sapiens) (UniProt Q07343). Briefly: Inhibition of PDE4B2 expressed in COS7 cells assessed as cAMP hydrolysis at 100 uM. To be noted: COS-7. The series is classed as cell-based.
The target in series [4] is Human immunodeficiency virus type 1 reverse transcriptase (Human immunodeficiency virus 1, UniProt Q72547). Briefly: Inhibition of HIV1 reverse transcriptase. An outline of the steps:
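Recombinant HIV-1 RT, p66/51 heterodimer; polymerase activity measured with poly(rC).oligo(dG) as template primer.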

For series [5], the system named is Human immunodeficiency virus 1. As to the kind of experiment: Antiviral activity against HIV1 3B in MT4 cells assessed as inhibition of virus-induced cytopathic effect by MTT assay. The series is classed as functional, organism-based. Conditions: Human immunodeficiency virus 1, 3B. An outline of the steps: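 Cytoprotection in MT-4 cells infected with HIV-1 IIIB, read by MTT assay; EC50 taken as the concentration giving 50% inhibition of viral cytopathic effect.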
On the technique in general: Cytopathic effects are the visible damage that an infection or toxin causes in cultured cells.

In series [6] the test system is Human immunodeficiency virus 2. As to the kind of experiment: Antiviral activity against HIV2 ROD in MT4 cells assessed as inhibition of virus-induced cytopathic effect by MTT assay. The series is classed as functional, organism-based. The gist of the method:
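MT-4 cells infected with HIV-2 ROD; protection from cytopathic effect read by MTT assay; EC50 is the concentration blocking 50% of virus-induced cell killing.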

The nature of series [7]: Cytotoxicity against human MT4 cells. The series is classed as cell-based. The gist of the method:
as §1

Broadly, the EC50 is the concentration at which the effect is half-maximal. What is called CC50 is the concentration at which the toxic effect on the cells reaches its halfway point. High values mean lower toxicity to the cells, low ones greater toxicity to the cells. The IC50 is the concentration that gives 50% inhibition. Lower therefore signals greater potency. What is called inhibition is how much of the control response was suppressed.

Calls of active or inactive are those of the source. No cut-off for these calls is given here.

Sequence of 3',5'-cyclic-AMP phosphodiesterase 4B (Homo sapiens) (Q07343 whole entry): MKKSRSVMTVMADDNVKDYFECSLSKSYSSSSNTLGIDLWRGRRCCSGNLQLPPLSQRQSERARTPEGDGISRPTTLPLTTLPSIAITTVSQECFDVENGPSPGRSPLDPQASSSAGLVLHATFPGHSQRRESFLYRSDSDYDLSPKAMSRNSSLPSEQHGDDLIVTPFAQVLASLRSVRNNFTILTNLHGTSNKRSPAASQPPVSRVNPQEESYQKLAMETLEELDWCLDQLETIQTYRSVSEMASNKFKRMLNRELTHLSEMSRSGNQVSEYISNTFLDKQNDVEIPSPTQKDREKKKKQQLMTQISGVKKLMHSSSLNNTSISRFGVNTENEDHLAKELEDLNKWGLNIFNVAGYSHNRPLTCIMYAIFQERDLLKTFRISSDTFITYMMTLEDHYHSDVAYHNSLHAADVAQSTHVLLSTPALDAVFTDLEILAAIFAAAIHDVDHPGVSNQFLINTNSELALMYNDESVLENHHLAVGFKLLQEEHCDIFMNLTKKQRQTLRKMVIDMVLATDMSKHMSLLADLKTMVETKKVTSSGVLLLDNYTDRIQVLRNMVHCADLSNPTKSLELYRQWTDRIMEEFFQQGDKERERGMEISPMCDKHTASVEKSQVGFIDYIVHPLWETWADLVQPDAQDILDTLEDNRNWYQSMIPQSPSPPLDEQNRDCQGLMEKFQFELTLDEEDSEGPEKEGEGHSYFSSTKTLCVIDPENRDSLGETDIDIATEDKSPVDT

Consider `CCCCCC=C(c1cc(Cl)c(OC)c(C(=O)OC)c1)c1cc(Cl)c(OC)c(C(=O)OC)c1`, for which the EC50 in series [1] worked out at 16 µM. Further, in series [2], the CC50 is over 29 µM. Further, in series [3], the outcome was inactive.
For `COC(=O)c1cc(C(=CCCCSC)c2cc(Cl)c(OC)c(C(=O)OC)c2)cc(Cl)c1OC`, the 50% inhibitory concentration (IC50) in series [4] was over 100 µM. Also, in series [1], the EC50 was 5.3 µM. Moreover, the 50% cytotoxic concentration (CC50) in series [2] was over 20 µM. Also, the inhibition in series [3] stood at 20%.
As for `COC(=O)CCC/C=C(\c1cc(C)c(OC)c(C(=O)OC)c1)c1cc(C)c2oc(=O)n(C)c2c1`, the EC50 is 0.03 µM in series [1] and 0.09 µM in series [5]. The result in series [6] was inactive. In addition, in series [3], the inhibition turned out to be 72%.
For the compound `Cc1ccnc2c1NC(=O)c1cccnc1N2C1CC1`, in series [6], the outcome was inactive.
`COC(=O)CCCC=C(c1cc(C)c2oc(=O)n(C)c2c1)c1cc(C)c2oc(=O)n(C)c2c1` registered a half-inhibitory concentration (IC50) in series [4] of 0.5 µM. The half-maximal effective concentration (EC50) in series [1] is 0.62 µM; in series [5], 0.22 µM. Moreover, the outcome in series [6] was inactive. The 50% cytotoxic concentration (CC50) in series [2] is 31 µM; in series [7] it was 33 µM. In series [3], the inhibition came to 71%.
Turning to `COc1ccc(C2CNC(=O)C2)cc1OC1CCCC1` (stereo not drawn), the inhibition in series [3] came out at 100%.
On to `COC(=O)CCCC=C(c1cc(Br)c(OC)c(C(=O)OC)c1)c1cc(Br)c(OC)c(C(=O)OC)c1`, for which the half-maximal effective concentration (EC50) in series [1] was 0.001 µM. For the same compound, the outcome in series [6] was inactive. The inhibition in series [3] was 40%.
Consider `COC(=O)c1cc(C(=CCCCc2ccccc2)c2cc(Br)c(OC)c(C(=O)OC)c2)cc(Br)c1OC`, for which the 50% inhibitory concentration (IC50) in series [4] was over 100 µM. Moreover, the EC50 in series [6] (Human immunodeficiency virus 2, ROD) stood at 21 µM. For the same compound, the figures for the CC50 in series [2] and in series [7] were over 200 µM and over 198 µM, respectively. For the same compound, in series [3], the result was inactive.

Values taken from ChEMBL document CHEMBL1142364, “Investigation of the alkenyldiarylmethane non-nucleoside reverse transcriptase inhibitors as potential cAMP phosphodiesterase-4B2 inhibitors” (Bioorg Med Chem Lett, 2008).
